Test: Toxicity liver stage against HepG2, at 10uM
Format: cell-based
Set-up: test concentration 10 uM, cell line HepG2-A16-CD81EGFP
Conditions: human, HepG2-A16-CD81EGFP cells; read-out: INHIBITION
Summary of the method: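 Uninfected HepG2-A16-CD81EGFP cells, 3 × 10^3 per well, 1536-well, plated on prespotted compound at 10 μM final, parasite-free screening media added to match infected plates; puromycin 10 μM positive, DMSO 0.5% negative; run in parallel with 48 h PbLuc assay at 37 °C, 5% CO2; viability by CellTiter-Glo luminescence, normalized to controls.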

| Structure (SMILES) | cytotoxicity at 10 µM [%] |
| --- | --- |
| O=C(CCCc1ccccn1)N1CCOc2ccc(F)cc21 | 9.81 |
| CC1CN(Cc2ccccc2)CCCN1CCCS(C)(=O)=O (stereo unspecified) | 5.27 |
| CCOC(=O)C(C)Nc1ccc(CCN2CCOCC2)cc1 (stereo unspecified) | -2.2 |
| CNC(=O)C(C)CN(C)C(=O)Nc1cc(-n2cccc2)ccc1F (stereo unspecified) | -5.28 |
| CC1CCN(CCNC(=O)C2CCN(S(N)(=O)=O)CC2)CC1 | 17.9 |
| COCCC(=O)Nc1ccnc(Oc2ccccc2)c1 | 7.85 |
| Cc1nccn1-c1cc(CNC(=O)C(C)(C)C)ccn1 | -11.9 |
| COCCN1CCc2ncnc(NC3CC3)c2CC1 | 5.62 |
| COCC(=O)N1Cc2nccn2CC(CN(C)Cc2cccnc2)C1 (stereo unspecified) | -76.2 |
| C[C@H](NS(C)(=O)=O)C(=O)NCc1cc(-c2ccco2)n(CC(F)(F)F)n1 | -13 |
| CNS(=O)(=O)CCN1CC(c2ccccc2)(c2ccccc2)CCC1=O | -7.91 |
| COc1ncc(CN2CCOC(Cc3cccc4ccccc34)C2)cn1 (stereo unspecified) | -3.94 |
| Cc1nc(C)c(CC(=O)N2CCCN(CC3CC3)C(C(C)C)C2)c(=O)[nH]1 (stereo unspecified) | -153 |
| O=S(=O)(NCC1COc2ccccc2C1)N1CCCC1 (stereo unspecified) | -7.74 |
| Cc1nnc(CCNC(=O)Nc2ccc(S(C)(=O)=O)cc2)[nH]1 | 7.91 |
| c1ccc(CCc2n[nH]c(C3CCC3)n2)cc1 | -3.58 |
| Cc1cc(C)c(Cn2cncn2)cc1CN1CCC(CN)C1 (stereo unspecified) | -11.3 |
| COCc1cc(N(C)Cc2cc(C(C)(C)C)n[nH]2)ncn1 | -1.15 |
| CCCC1COCCN1Cc1ccc(NC(C)=O)cc1 (stereo unspecified) | -145 |

| Structure (SMILES) | cytotoxicity at 10 µM [%] |
| --- | --- |
| CC(=O)c1cccc(-c2c[nH]c(C)n2)c1 | -0.916 |
| CCOC(=O)N1CCC(Nc2cc(CC)nc3c(C)c(C)nn23)CC1 | 11.8 |
| COCCCC1(C(=O)O)CCCN(Cc2cc3c(cc2C)OCCO3)C1 (stereo unspecified) | -2.3 |
| O=C(CCNc1ncc2c(n1)CCN2c1ccccc1)N1CCCC1 | 9.5 |
| CN(Cc1ccc2nonc2c1)C(=O)CCc1cc2n(n1)CCCNC2 | -9.46 |
| CCc1nc(C)sc1CN1CC[C@](O)(CC)[C@H](O)C1 | -5.61 |
| CN1CC(c2ccccc2)CC2(CCN(CC(=O)N(C)C)CC2)C1 (stereo unspecified) | -12.5 |
| Cn1cnnc1C1CCCN(C(=O)NCCn2ccnc2)C1 (stereo unspecified) | -2.74 |
| CC(C)c1nc(C2CCCN2C(=O)c2cnns2)no1 (stereo unspecified) | -6.8 |
| CC(C)n1ccc(CN2CCOC(CNc3cccnn3)C2)n1 (stereo unspecified) | -16.6 |
| Cc1ccn2ncc(C(=O)N3CCCC(n4ccnc4C)C3)c2n1 (stereo unspecified) | -13.6 |
| CCC(C)(C)NC(=O)Cn1nc(C)nc1-c1ccccc1 | -15.4 |
| CC(C)Cc1noc(CN2CCCC2c2noc(C3CC3)n2)n1 (stereo unspecified) | -12.9 |
| O=C(CCn1cncn1)N1CCCC1c1noc(C2CC2)n1 (stereo unspecified) | -23.3 |
| Fc1cccc(-n2ccc(CN3CCCC3Cn3cccn3)n2)c1 (stereo unspecified) | -13.1 |
| COc1c(CNCc2ccc(S(C)(=O)=O)cc2)c(C)nn1C | -8.27 |
| COc1ccc(CCC(=O)N2CCCCC2Cn2cccn2)cc1F (stereo unspecified) | -8.7 |
| Cc1nc(CN2CCCC(N(C)Cc3nc(C)c(C)o3)C2)no1 (stereo unspecified) | -6.6 |
| CC(=O)Nc1nc(C(=O)NC(C)c2ccc(F)c(F)c2)cs1 (stereo unspecified) | -5.39 |

| Structure (SMILES) | cytotoxicity at 10 µM [%] |
| --- | --- |
| Cc1ccc(-c2nc(CN3CCn4c(C)nnc4C3)cs2)o1 | -19.2 |
| O=C(NCC1CCOC1)c1cc(-c2cccc(Cl)c2)on1 (stereo unspecified) | -8.75 |
| O=C(CN1CCCS1(=O)=O)NCCOc1ccc2c(c1)CCC2 | -2.5 |
| Cn1cc([C@@H]2CN(S(=O)(=O)c3cccnc3)C[C@H]2N)c2ccncc21 | -0.57 |
| Cc1ccc(CN2Cc3c(C(=O)N4CCCC4)nn(C)c3C2)s1 | -0.704 |
| O=C1CC2(CCCCN2CC2CC2)CN1c1ccccc1 (stereo unspecified) | 4.86 |
| Cc1ccc(C(=O)N2CCO[C@H]3[C@H](OCc4ccccn4)CC[C@@H]32)o1 | -148 |
| Cc1ccc(CN2CCC3(CC2)C(=O)N(CC(C)C)CCN3C)s1 | -3.63 |
| Cc1cccc(CN2C[C@@H]3CN(C(=O)NC(C)C)C[C@@H]3C2=O)n1 | 2.91 |
| O=C(CC1CC1)N1CC[C@H]2OCC[C@@]2(COc2ncccc2F)C1 | -134 |
| Cc1ncsc1CN1C[C@@H](OCC(=O)N(C)C)[C@H]2OCCC[C@H]21 | -139 |
| Cc1cccc(CN2C[C@@H]3COC[C@]3(CNC(=O)c3ccno3)C2)n1 | 3.84 |
| O=C(NCc1cccs1)C1CNCC12CCOCC2 (stereo unspecified) | -5.43 |
| COc1ccc(CN2CC[C@H]3[C@H]2CC(=O)N3Cc2cccc(C)n2)cc1 | 1.2 |
| CCOCC(=O)N1C[C@@H]2CC[C@H]1CN(C(=O)c1ccncc1)C2 | 0.0793 |
| O=C(c1cccnc1)N1C[C@H]2CC[C@@H](C1)N(Cc1ccc(F)cc1Cl)C2 | 1.17 |
| CCNc1nc2cn(-c3ccc(C)c(C)c3)c(=O)c-2c[nH]1 | 0.255 |
| CSc1ncccc1C(=O)N1C[C@@H]2CC[C@H]1CN(C(C)=O)C2 | 4.99 |
